Results reported in PMC12495087 (ESMO Open, 2025).

Assay: phase I study BOS172738-01: safety and tolerability
Format: in vivo, human
Conditions: for patients who discontinued study treatment due to AEs: interim cut-off
Procedure, shortened: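 Patients received at least one dose of oral drug given once daily in 28-day cycles. Part A escalated 10–150 mg, by accelerated titration (dose doubling) and then 3+3 Fibonacci steps; part B used 75 mg. AEs were graded by CTCAE v4.03 from first dose to 31 days after last dose. DLTs counted in cycle 1. Missing causality was scored as related and missing grade as grade 3.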

[1] = part A, all dose levels, n = 67
[2] = part B, RET gene-fusion NSCLC, 75 mg, n = 20
[3] = part B, RET gene-mutant MTC, 75 mg, n = 7

COc1cc2cc(-c3ccc(CC(=O)Nc4cc(C(C)(C)C(F)(F)F)no4)cn3)cnc2cc1OC [BOS172738]
TEAE related to BOS, any [1]: 61 (91) n (%) | TEAE related to BOS, grade ≥3 [1]: 39 (58) n (%) | patients who discontinued study treatment due to AEs (part A, % of 69 screened): 18 (26%) n (%) | Any TEAE (part B total, n = 50): 50 (100) n (%) | Any TEAE leading to BOS discontinuation (part B total, n = 50): 7 (14) n (%) | Any TEAE leading to BOS dose interruption (part B total, n = 50): 33 (66) n (%) | Any TEAE leading to BOS dose reduction (part B total, n = 50): 10 (20) n (%) | Any TEAE leading to study discontinuation (part B total, n = 50): 7 (14) n (%) | Any TEAE related to BOS leading to BOS discontinuation (part B total, n = 50): 2 (4) n (%) | Any TEAE related to BOS leading to study discontinuation (part B total, n = 50): 1 (2) n (%) | Any TEAE resulting in death (part B total, n = 50): 2 (4) n (%) | Any TEAE, grade ≥3 (part B total, n = 50): 41 (82) n (%) | Serious TEAEs related to BOS (part B total, n = 50): 2 (4) n (%) | Serious TEAEs, any (part B total, n = 50): 28 (56) n (%) | TEAE related to BOS, CTCAE grade ≥3: Anemia (part B total, n = 50): 3 (6) n (%) | TEAE related to BOS, CTCAE grade ≥3: Asthenia (part B total, n = 50): 0 n (%) | TEAE related to BOS, CTCAE grade ≥3: Blood creatinine phosphokinase increased (part B total, n = 50): 10 (20) n (%) | TEAE related to BOS, CTCAE grade ≥3: Diarrhea (part B total, n = 50): 0 n (%) | TEAE related to BOS, CTCAE grade ≥3: Hypophosphatemia (part B total, n = 50): 3 (6) n (%) | TEAE related to BOS, CTCAE grade ≥3: Lymphopenia (part B total, n = 50): 2 (4) n (%) | TEAE related to BOS, CTCAE grade ≥3: Muscular weakness (part B total, n = 50): 0 n (%) | TEAE related to BOS, CTCAE grade ≥3: Myositis (part B total, n = 50): 0 n (%) | TEAE related to BOS, CTCAE grade ≥3: Neutropenia (part B total, n = 50): 0 n (%) | TEAE related to BOS, CTCAE grade ≥3: Neutrophil count decreased (part B total, n = 50): 7 (14) n (%) | TEAE related to BOS, any (part B total, n = 50): 38 (76) n (%) | TEAE related to BOS, grade ≥3 (part B total, n = 50): 24 (48) n (%) | Any TEAE (part B, Other, 75 mg, n = 23): 23 (100) n (%) | Any TEAE leading to BOS discontinuation (part B, Other, 75 mg, n = 23): 5 (22) n (%) | Any TEAE leading to BOS dose interruption (part B, Other, 75 mg, n = 23): 11 (48) n (%) | Any TEAE leading to BOS dose reduction (part B, Other, 75 mg, n = 23): 4 (17) n (%) | Any TEAE leading to study discontinuation (part B, Other, 75 mg, n = 23): 3 (13) n (%) | Any TEAE related to BOS leading to BOS discontinuation (part B, Other, 75 mg, n = 23): 1 (4) n (%) | Any TEAE related to BOS leading to study discontinuation (part B, Other, 75 mg, n = 23): 0 n (%) | Any TEAE resulting in death (part B, Other, 75 mg, n = 23): 1 (4) n (%) | Any TEAE, grade ≥3 (part B, Other, 75 mg, n = 23): 16 (70) n (%) | Serious TEAEs related to BOS (part B, Other, 75 mg, n = 23): 1 (4) n (%) | Serious TEAEs, any (part B, Other, 75 mg, n = 23): 17 (74) n (%) | TEAE related to BOS, CTCAE grade ≥3: Anemia (part B, Other, 75 mg, n = 23): 1 (4) n (%) | TEAE related to BOS, CTCAE grade ≥3: Asthenia (part B, Other, 75 mg, n = 23): 0 n (%) | TEAE related to BOS, CTCAE grade ≥3: Blood creatinine phosphokinase increased (part B, Other, 75 mg, n = 23): 0 n (%) | TEAE related to BOS, CTCAE grade ≥3: Diarrhea (part B, Other, 75 mg, n = 23): 0 n (%) | TEAE related to BOS, CTCAE grade ≥3: Hypophosphatemia (part B, Other, 75 mg, n = 23): 1 (4) n (%) | TEAE related to BOS, CTCAE grade ≥3: Lymphopenia (part B, Other, 75 mg, n = 23): 1 (4) n (%) | TEAE related to BOS, CTCAE grade ≥3: Muscular weakness (part B, Other, 75 mg, n = 23): 0 n (%) | TEAE related to BOS, CTCAE grade ≥3: Myositis (part B, Other, 75 mg, n = 23): 0 n (%) | TEAE related to BOS, CTCAE grade ≥3: Neutropenia (part B, Other, 75 mg, n = 23): 0 n (%) | TEAE related to BOS, CTCAE grade ≥3: Neutrophil count decreased (part B, Other, 75 mg, n = 23): 1 (4) n (%) | TEAE related to BOS, any (part B, Other, 75 mg, n = 23): 11 (48) n (%) | TEAE related to BOS, grade ≥3 (part B, Other, 75 mg, n = 23): 4 (17) n (%) | Any TEAE [2]: 20 (100) n (%) | Any TEAE leading to BOS discontinuation [2]: 1 (5) n (%) | Any TEAE leading to BOS dose interruption [2]: 17 (85) n (%) | Any TEAE leading to BOS dose reduction [2]: 4 (20) n (%) | Any TEAE leading to study discontinuation [2]: 3 (15) n (%) | Any TEAE related to BOS leading to BOS discontinuation [2]: 0 n (%) | Any TEAE related to BOS leading to study discontinuation [2]: 0 n (%) | Any TEAE resulting in death [2]: 1 (5) n (%) | Any TEAE, grade ≥3 [2]: 19 (95) n (%) | Serious TEAEs related to BOS [2]: 1 (5) n (%) | Serious TEAEs, any [2]: 9 (45) n (%) | TEAE related to BOS, CTCAE grade ≥3: Anemia [2]: 2 (10) n (%) | TEAE related to BOS, CTCAE grade ≥3: Asthenia [2]: 0 n (%) | TEAE related to BOS, CTCAE grade ≥3: Blood creatinine phosphokinase increased [2]: 8 (40) n (%) | TEAE related to BOS, CTCAE grade ≥3: Diarrhea [2]: 0 n (%) | TEAE related to BOS, CTCAE grade ≥3: Hypophosphatemia [2]: 0 n (%) | TEAE related to BOS, CTCAE grade ≥3: Lymphopenia [2]: 1 (5) n (%) | TEAE related to BOS, CTCAE grade ≥3: Muscular weakness [2]: 0 n (%) | TEAE related to BOS, CTCAE grade ≥3: Myositis [2]: 0 n (%) | TEAE related to BOS, CTCAE grade ≥3: Neutropenia [2]: 0 n (%) | TEAE related to BOS, CTCAE grade ≥3: Neutrophil count decreased [2]: 5 (25) n (%) | TEAE related to BOS, any [2]: 20 (100) n (%) | TEAE related to BOS, grade ≥3 [2]: 14 (70) n (%) | Any TEAE [3]: 7 (100) n (%) | Any TEAE leading to BOS discontinuation [3]: 1 (14) n (%) | Any TEAE leading to BOS dose interruption [3]: 5 (71) n (%) | Any TEAE leading to BOS dose reduction [3]: 2 (29) n (%) | Any TEAE leading to study discontinuation [3]: 1 (14) n (%) | Any TEAE related to BOS leading to BOS discontinuation [3]: 1 (14) n (%) | Any TEAE related to BOS leading to study discontinuation [3]: 1 (14) n (%) | Any TEAE resulting in death [3]: 0 n (%) | Any TEAE, grade ≥3 [3]: 6 (86) n (%) | Serious TEAEs related to BOS [3]: 0 n (%) | Serious TEAEs, any [3]: 2 (29) n (%) | TEAE related to BOS, CTCAE grade ≥3: Anemia [3]: 0 n (%) | TEAE related to BOS, CTCAE grade ≥3: Asthenia [3]: 0 n (%) | TEAE related to BOS, CTCAE grade ≥3: Blood creatinine phosphokinase increased [3]: 2 (29) n (%) | TEAE related to BOS, CTCAE grade ≥3: Diarrhea [3]: 0 n (%) | TEAE related to BOS, CTCAE grade ≥3: Hypophosphatemia [3]: 2 (29) n (%) | TEAE related to BOS, CTCAE grade ≥3: Lymphopenia [3]: 0 n (%) | TEAE related to BOS, CTCAE grade ≥3: Muscular weakness [3]: 0 n (%) | TEAE related to BOS, CTCAE grade ≥3: Myositis [3]: 0 n (%) | TEAE related to BOS, CTCAE grade ≥3: Neutropenia [3]: 0 n (%) | TEAE related to BOS, CTCAE grade ≥3: Neutrophil count decreased [3]: 1 (14) n (%) | TEAE related to BOS, any [3]: 7 (100) n (%) | TEAE related to BOS, grade ≥3 [3]: 6 (86) n (%) | patients who discontinued study treatment due to AEs (part B, % of 54 screened): 7 (13%) n (%) | BOS172738-related TEAEs (parts A and B, final cut-off): 85% | BOS172738-related TEAEs, grade ≥3 (parts A and B, final cut-off): 54% | BOS172738-related grade ≥3 anemia (parts A and B, final cut-off): 9% | BOS172738-related grade ≥3 blood creatine phosphokinase increased (parts A and B, final cut-off): 25% | BOS172738-related grade ≥3 neutrophil count decreased (parts A and B, final cut-off): 10% | patients with at least one TEAE (parts A and B, final data cut-off): 100% | elevated blood creatine phosphokinase leading to dose interruption (pooled data): 28% | elevated blood creatine phosphokinase leading to dose reduction (pooled data): 17% | elevated blood creatine phosphokinase leading to treatment discontinuation (pooled data): 2%
